Experimental data reported in ChEMBL document CHEMBL4371044, “Celastrol Promotes Weight Loss in Diet-Induced Obesity by Inhibiting the Protein Tyrosine Phosphatases PTP1B and TCPTP in the Hypothalamus” (J Med Chem, 2018).
Activity calls are given as the source filed them. The calls are words filed in the database; no cut-off is given here.

How the values were obtained:
[1] = biological target: T1, Tyrosine-protein phosphatase non-receptor type 1 (Homo sapiens, UniProt P18031); assay: Inhibition of human N-terminal His6-tagged PTP1B catalytic domain (1 to 393 residues) expressed in Escherichia coli strain Rosetta2 (DE3) using DiFMUP as substrate preincubated for 10 mins followed by substrate addition and measured after 10 mins by fluorescence assay
T1 sequence (P18031 whole entry): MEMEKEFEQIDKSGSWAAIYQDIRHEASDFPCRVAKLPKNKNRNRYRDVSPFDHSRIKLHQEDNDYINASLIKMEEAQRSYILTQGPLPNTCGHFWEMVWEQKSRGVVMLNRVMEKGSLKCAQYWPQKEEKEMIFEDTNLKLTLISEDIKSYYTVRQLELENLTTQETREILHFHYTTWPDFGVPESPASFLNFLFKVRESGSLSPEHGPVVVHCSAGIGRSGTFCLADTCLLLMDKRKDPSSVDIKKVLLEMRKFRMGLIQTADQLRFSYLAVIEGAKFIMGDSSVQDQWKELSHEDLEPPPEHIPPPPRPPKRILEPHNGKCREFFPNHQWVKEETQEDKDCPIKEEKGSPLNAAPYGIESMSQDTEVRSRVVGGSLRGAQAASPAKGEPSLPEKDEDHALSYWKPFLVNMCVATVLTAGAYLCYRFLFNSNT
Method in brief: (§1)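 Tag-cleaved, SEC-purified enzyme at 1 nM, preincubated 10 min with compound at 15 concentrations from 0–500 μM (5% DMSO final) in 25 mM Bis-Tris propane pH 7.5, 50 mM NaCl, 2 mM EDTA. DiFMUP added at each construct's Km (10, 7, 10, 9 μM for PTP1B1−298, PTP1B1−393, TCPTP1−296, TCPTP1−336). Read ex 358/em 455 nm continuously 10 min at 37 °C; triplicate; log(inhibitor)-response fit.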

[2] = biological target: T2, Tyrosine-protein phosphatase non-receptor type 2 (Homo sapiens, UniProt P17706); assay: Inhibition of human N-terminal His6-tagged TCPTP catalytic domain (1 to 336 residues) expressed in Escherichia coli strain Rosetta2 (DE3) using DiFMUP as substrate preincubated for 10 mins followed by substrate addition and measured after 10 mins by fluorescence assay; method in brief: as §1
T2 sequence (P17706 whole entry): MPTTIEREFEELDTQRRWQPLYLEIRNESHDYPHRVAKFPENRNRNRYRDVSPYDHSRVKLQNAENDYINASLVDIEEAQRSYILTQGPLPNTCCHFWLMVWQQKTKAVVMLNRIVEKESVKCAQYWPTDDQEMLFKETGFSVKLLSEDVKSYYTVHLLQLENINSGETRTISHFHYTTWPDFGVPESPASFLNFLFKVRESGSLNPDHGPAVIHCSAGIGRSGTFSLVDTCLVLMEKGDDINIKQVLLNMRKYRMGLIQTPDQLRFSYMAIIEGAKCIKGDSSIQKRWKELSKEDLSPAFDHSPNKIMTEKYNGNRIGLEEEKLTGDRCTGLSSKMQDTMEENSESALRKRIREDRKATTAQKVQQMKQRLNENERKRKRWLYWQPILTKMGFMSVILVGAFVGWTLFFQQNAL

[3] = biological target: T3, Tyrosine-protein phosphatase non-receptor type 1 (Homo sapiens) (UniProt P18031); assay: Inhibition of human N-terminal His6-tagged PTP1B catalytic domain (1 to 393 residues) expressed in Escherichia coli strain Rosetta2 (DE3) at 500 uM using DiFMUP as substrate preincubated for 10 mins followed by substrate addition and measured after 10 mins by fluorescence assay
T3 sequence (whole entry): T1 sequence (P18031 whole entry)

[4] = biological target: T4, Tyrosine-protein phosphatase non-receptor type 2 (Homo sapiens) (UniProt P17706); assay: Inhibition of human N-terminal His6-tagged TCPTP catalytic domain (1 to 336 residues) expressed in Escherichia coli strain Rosetta2 (DE3) at 500 uM using DiFMUP as substrate preincubated for 10 mins followed by substrate addition and measured after 10 mins by fluorescence assay
T4 sequence (whole entry): T2 sequence (P17706 whole entry)

Nc1ccc(NC(=O)C(=O)O)cc1
IC50 [1]: 910 µM
IC50 [2]: 478 µM

CC1=C(CO)C(=O)O[C@@H]([C@@H](C)[C@H]2CC[C@H]3[C@@H]4C[C@H]5O[C@]56[C@@H](O)C=CC(=O)[C@]6(C)[C@H]4CC[C@]23C)C1
inhibition [3]: inactive
inhibition [4]: inactive

Cc1c(O)c(O)cc2c1CC=C1[C@@]2(C)CC[C@@]2(C)[C@@H]3C[C@](C)(C(=O)O)CC[C@]3(C)CC[C@]12C
inhibition [3]: Active
inhibition [4]: Active
